Experimental data as given in ChEMBL document CHEMBL3526056, “Characterization of in vitro glucuronidation clearance of a range of drugs in human kidney microsomes: comparison with liver and intestinal glucuronidation and impact of albumin” (Drug Metab Dispos, 2012).

Legend:
[1] = biological target: T1, UDP-glucuronosyltransferase 1A1 (Homo sapiens, UniProt P22309); test: Drug metabolism in human intestinal microsomes assessed as UGT1A1-mediated unbound intrinsic glucuronidation clearance at 1 uM after 30 to 60 mins by LC-MS/MS analysis in presence of 2% bovine serum albumin; type: ADME, Intestine
T1 sequence (P22309 whole entry): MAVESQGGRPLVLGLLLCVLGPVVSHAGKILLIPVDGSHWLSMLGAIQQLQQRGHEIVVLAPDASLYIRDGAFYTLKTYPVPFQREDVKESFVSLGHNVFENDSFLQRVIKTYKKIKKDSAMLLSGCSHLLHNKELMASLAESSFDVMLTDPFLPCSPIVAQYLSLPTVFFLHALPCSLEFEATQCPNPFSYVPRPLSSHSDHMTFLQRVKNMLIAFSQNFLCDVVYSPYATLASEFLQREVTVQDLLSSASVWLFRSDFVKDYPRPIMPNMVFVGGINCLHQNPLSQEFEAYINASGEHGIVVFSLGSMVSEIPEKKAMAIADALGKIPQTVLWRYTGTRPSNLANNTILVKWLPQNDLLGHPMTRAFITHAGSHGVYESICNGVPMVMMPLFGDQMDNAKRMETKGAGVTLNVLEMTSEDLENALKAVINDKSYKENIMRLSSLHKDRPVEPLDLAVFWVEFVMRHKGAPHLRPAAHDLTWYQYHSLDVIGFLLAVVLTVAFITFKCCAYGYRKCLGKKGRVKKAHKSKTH

[2] = biological target: T1, UDP-glucuronosyltransferase 1A1; test: Ratio of UGT1A1-mediated unbound intrinsic glucuronidation clearance in human intestinal microsomes to UGT1A1-mediated unbound intrinsic glucuronidation clearance in human liver microsomes at 1 uM in presence of 2% bovine serum albumin; type: ADME
[3] = biological target: T1, UDP-glucuronosyltransferase 1A1; test: Ratio of UGT1A1-mediated unbound intrinsic glucuronidation clearance in human kidney microsomes to UGT1A1-mediated unbound intrinsic glucuronidation clearance in human intestinal microsomes at 1 uM in presence of 2% bovine serum albumin; type: ADME
[4] = Fraction unbound in human liver microsomes at 1 uM after 30 to 60 mins by LC-MS/MS analysis; type: ADME
[5] = Fraction unbound in human kidney microsomes at 1 uM after 30 to 60 mins by LC-MS/MS analysis; type: ADME
[6] = Fraction unbound in human intestinal microsomes at 1 uM after 30 to 60 mins by LC-MS/MS analysis; type: ADME, Intestine, Microsome
[7] = Fraction unbound in human liver microsomes at 1 uM […] by LC-MS/MS analysis in presence of 2% bovine serum albumin; type: ADME
Liver microsome [8] = test: Unbound intrinsic glucuronidation clearance in human liver microsomes at 1 uM after 30 to 60 mins by LC-MS/MS analysis in presence of UDP-glucuronosyltransferase; type: ADME
Summary of the method: (§1)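 Alamethicin-activated pooled microsomes (HLM 150 donors; HKM 8; HIM 18). Drug at 1 μM final, preincubated 5 min at 37°C in 0.1 M phosphate pH 7.1 with 3.45 mM MgCl2, 1.15 mM EDTA, 115 μM saccharic acid lactone. Started with […] cofactor (5 mM final), 30–60 min. Cofactor-free controls. Parent depletion by LC-MS/MS, single-exponential k. Corrected by HLM-dialysis fu,inc. Duplicates; n=3 (HIM n=1).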

Liver microsome [9] = test: Unbound intrinsic glucuronidation clearance in human liver microsomes at 1 uM after 30 to 60 mins by LC-MS/MS analysis in presence of UDP-glucuronosyltransferase and 2% bovine serum albumin; type: ADME
Summary of the method: (§2)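 Pooled alamethicin-activated human liver, kidney or intestinal microsomes. […] Duplicate incubations of 30–60 min, with no-cofactor controls. Parent depletion read by LC-MS/MS. k from a single-exponential fit, corrected by fu,inc.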

[10] = Unbound intrinsic glucuronidation clearance in human kidney microsomes at 1 uM after 30 to 60 mins by LC-MS/MS analysis in presence of UDP-glucuronosyltransferase; type: ADME, microsome; summary of the method: as §1
[11] = biological target: T1, UDP-glucuronosyltransferase 1A1; test: Ratio of UGT1A1-mediated unbound intrinsic glucuronidation clearance in human kidney microsomes to UGT1A1-mediated unbound intrinsic glucuronidation clearance in human liver microsomes at 1 uM in presence of 2% bovine serum albumin; type: ADME
[12] = biological target: T1, UDP-glucuronosyltransferase 1A1; test: Drug metabolism in human intestinal microsomes assessed as UGT1A1-mediated unbound intrinsic glucuronidation clearance at 1 uM after 30 to 60 mins by LC-MS/MS analysis; type: ADME, Intestine
[13] = biological target: T1, UDP-glucuronosyltransferase 1A1; test: Ratio of UGT1A1-mediated unbound intrinsic glucuronidation clearance in human kidney microsomes to UGT1A1-mediated unbound intrinsic glucuronidation clearance in human liver microsomes at 1 uM; type: ADME
[14] = Unbound intrinsic glucuronidation clearance in human kidney microsomes at 1 uM after 30 to 60 mins by LC-MS/MS analysis in presence of UDP-glucuronosyltransferase and 2% bovine serum albumin; type: ADME, microsome; summary of the method: as §2
[15] = Unbound intrinsic glucuronidation clearance in human intestinal microsomes at 1 uM after 30 to 60 mins by LC-MS/MS analysis in presence of UDP-glucuronosyltransferase; type: ADME, Intestine, Microsome; summary of the method: as §1
[16] = Unbound intrinsic glucuronidation clearance in human intestinal microsomes at 1 uM after 30 to 60 mins by LC-MS/MS analysis in presence of UDP-glucuronosyltransferase and 2% bovine serum albumin; type: ADME, Intestine, Microsome; summary of the method: as §2
Liver microsome [17] = test: Ratio of unbound intrinsic glucuronidation clearance in human liver microsomes in presence of 2% bovine serum albumin to unbound intrinsic glucuronidation clearance in human liver microsomes in absence of bovine serum albumin; type: ADME
Summary of the method: (§3)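 Ratios of mean scaled unbound CLint,UGT (per g tissue) between tissues, or between with and without BSA. Microsomal depletion assays at 1 μM, or 5 μM for propofol, in pH 7.1 phosphate at 37°C, read by LC-MS/MS. Kidney and liver n = 3, intestine n = 1, each in duplicate.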

[18] = Ratio of unbound intrinsic glucuronidation clearance in human kidney microsomes in presence of 2% bovine serum albumin to unbound intrinsic glucuronidation clearance in human kidney microsomes in absence of bovine serum albumin; type: ADME, microsome; summary of the method: as §3
[19] = biological target: T1, UDP-glucuronosyltransferase 1A1; test: Drug metabolism in human liver microsomes assessed as UGT1A1-mediated unbound intrinsic glucuronidation clearance at 1 uM after 30 to 60 mins by LC-MS/MS analysis; type: ADME
[20] = biological target: T1, UDP-glucuronosyltransferase 1A1; test: Drug metabolism in human kidney microsomes assessed as UGT1A1-mediated unbound intrinsic glucuronidation clearance at 1 uM after 30 to 60 mins by LC-MS/MS analysis; type: ADME
[21] = biological target: T1, UDP-glucuronosyltransferase 1A1; test: Ratio of UGT1A1-mediated unbound intrinsic glucuronidation clearance in human intestinal microsomes to UGT1A1-mediated unbound intrinsic glucuronidation clearance in human liver microsomes at 1 uM; type: ADME
[22] = biological target: T1, UDP-glucuronosyltransferase 1A1; test: Ratio of UGT1A1-mediated unbound intrinsic glucuronidation clearance in human kidney microsomes to UGT1A1-mediated unbound intrinsic glucuronidation clearance in human intestinal microsomes at 1 uM; type: ADME
[23] = biological target: T1, UDP-glucuronosyltransferase 1A1; test: Drug metabolism in human liver microsomes assessed as UGT1A1-mediated unbound intrinsic glucuronidation clearance at 1 uM after 30 to 60 mins by LC-MS/MS analysis in presence of 2% bovine serum albumin; type: ADME
[24] = biological target: T1, UDP-glucuronosyltransferase 1A1; test: Drug metabolism in human kidney microsomes assessed as UGT1A1-mediated unbound intrinsic glucuronidation clearance at 1 uM after 30 to 60 mins by LC-MS/MS analysis in presence of 2% bovine serum albumin; type: ADME
[25] = biological target: UDP-glucuronosyltransferase 1A1 (Homo sapiens) (UniProt P22309); test: Drug metabolism in human intestinal microsomes assessed as UGT1A1-mediated unbound intrinsic glucuronidation clearance at 1 uM after 30 to 60 mins by LC-MS/MS analysis in presence of 2% bovine serum albumin
[26] = Drug metabolism in human intestinal microsomes assessed as UGT1A9/2B7-mediated unbound intrinsic glucuronidation clearance at 1 uM after 30 to 60 mins by LC-MS/MS analysis in presence of 1% bovine serum albumin; type: ADME, Intestine
[27] = Clearance in iv dosed human; type: ADME, organism-based; details: in vivo
[28] = Renal clearance in human; type: ADME, organism-based, Kidney; details: in vivo
Liver microsome [29] = test: Fraction metabolized glucuronidation in human liver microsomes in presence of UDP-glucuronosyltransferase; type: ADME
Liver microsome [30] = test: Fraction metabolized glucuronidation in human liver microsomes in presence of UDP-glucuronosyltransferase and bovine serum albumin; type: ADME
Liver microsome [31] = test: Fraction unbound in human liver microsomes at 1 uM after 30 to 60 mins by LC-MS/MS analysis in presence of 1% bovine serum albumin; type: ADME; details: microsomes, 1 µM
Liver microsome [32] = test: Unbound intrinsic glucuronidation clearance in human liver microsomes at 1 uM after 30 to 60 mins by LC-MS/MS analysis in presence of UDP-glucuronosyltransferase and 1% bovine serum albumin; type: ADME
[33] = Drug metabolism in human intestinal microsomes assessed as UGT1A9/2B7-mediated unbound intrinsic glucuronidation clearance at 1 uM after 30 to 60 mins by LC-MS/MS analysis; type: ADME, Intestine
[34] = Unbound intrinsic glucuronidation clearance in human kidney microsomes at 1 uM after 30 to 60 mins by LC-MS/MS analysis in presence of UDP-glucuronosyltransferase and 1% bovine serum albumin; type: ADME, microsome
[35] = Unbound intrinsic glucuronidation clearance in human intestinal microsomes at 1 uM after 30 to 60 mins by LC-MS/MS analysis in presence of UDP-glucuronosyltransferase and 1% bovine serum albumin; type: ADME, Intestine, Microsome
[36] = Drug metabolism in human liver microsomes assessed as UGT1A9/2B7-mediated unbound intrinsic glucuronidation clearance at 1 uM after 30 to 60 mins by LC-MS/MS analysis; type: ADME
[37] = Drug metabolism in human kidney microsomes assessed as UGT1A9/2B7-mediated unbound intrinsic glucuronidation clearance at 1 uM after 30 to 60 mins by LC-MS/MS analysis; type: ADME
[38] = Drug metabolism in human liver microsomes assessed as UGT1A9/2B7-mediated unbound intrinsic glucuronidation clearance at 1 uM after 30 to 60 mins by LC-MS/MS analysis in presence of 1% bovine serum albumin; type: ADME
[39] = Drug metabolism in human kidney microsomes assessed as UGT1A9/2B7-mediated unbound intrinsic glucuronidation clearance at 1 uM after 30 to 60 mins by LC-MS/MS analysis in presence of 1% bovine serum albumin; type: ADME

In the case of `O=C1[C@H](CC[C@H](O)c2ccc(F)cc2)[C@@H](c2ccc(O)cc2)N1c1ccc(F)cc1` [EZETIMIBE], the CL free [1] is reported as 23.8 mL/min/g, the Ratio [2] is reported as 0.115 and the Ratio [3] is reported as 0.266. For the same molecule, the fraction unbound at 1 µM [4] was 0.3, the fraction unbound at 1 µM [5] was 0.18 and the fraction unbound at 1 µM [6] was 0.18. The fraction unbound at 1 µM [7] was 0.05, the CL free (Liver microsome [8]) was 2930 µL/min/mg and the CL free (Liver microsome [9]) was 5180 µL/min/mg. The CL free [10] was 295 µL/min/mg, the Ratio [11] was 0.031 and the CL free [12] was 8.61 mL/min/g. It also gave a Ratio [13] of 0.032, a CL free [14] of 495 µL/min/mg and a CL free [15] of 418 µL/min/mg. The CL free [16] was 1160 µL/min/mg, the Ratio (Liver microsome [17]) was 1.8 and the Ratio [18] was 1.7. For the same molecule, the CL free [19] was 117 mL/min/g, the CL free [20] was 3.78 mL/min/g and the Ratio [21] was 0.073. The Ratio [22] was 0.439, the CL free [23] was 207 mL/min/g and the CL free [24] was 6.34 mL/min/g. The CL free [25] was 23.8 mL/min/g.

Molecule `O=C(O)Cc1ccccc1Nc1c(Cl)cccc1Cl` [DICLOFENAC] has a CL free [26] of 6.7 mL/min/g, a clearance [27] of 4.84 mL/min/kg and a CL renal [28] of 0.06 mL/min/kg. It also gave a Drug metabolism (Liver microsome [29]) of 0.62, a Drug metabolism (Liver microsome [30]) of 0.65 and a fraction unbound at 1 µM [4] of 0.98. It also gave a fraction unbound at 1 µM [5] of 0.99, a fraction unbound at 1 µM [6] of 0.98 and a Fu (Liver microsome [31]) of 0.02. For the same molecule, the CL free (Liver microsome [8]) was 761 µL/min/mg, the CL free (Liver microsome [32]) was 1190 µL/min/mg and the CL free [10] was 177 µL/min/mg. It also gave a CL free [33] of 1.54 mL/min/g, a CL free [34] of 543 µL/min/mg and a CL free [15] of 74.9 µL/min/mg. The CL free [35] was 325 µL/min/mg, the CL free [36] was 30.5 mL/min/g and the CL free [37] was 2.27 mL/min/g. The CL free [38] was 47.4 mL/min/g and the CL free [39] was 6.95 mL/min/g.
